One assay has as its system KB. The experiment in a line: Cytotoxicity against human KB cells after 72 hrs by Alamar blue assay. In kind it is cell-based. The procedure, abridged: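 Monolayers grown in RPMI 1640 + 10% heat-inactivated FCS at 37°C, 5% CO2. After 72 h compound exposure, Alamar Blue added and incubated a further 2-4 h. Fluorescence read at 530/580 nm, cut-off 550 nm. Podophyllotoxin served as positive control. IC50 is the concentration killing 50% of cells.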

Assay [1] concerns Plasmodium falciparum. Briefly: Antimalarial activity against chloroquine-susceptible Plasmodium falciparum 3D7 assessed as inhibition of parasite growth after 48 hrs by [3H]hypoxanthine reuptake assay. In kind it is functional, organism-based. The procedure, abridged:
(§1)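 Synchronised ring-stage cultures at 1% parasitemia, 5% hematocrit, in RPMI 1640 at 37°C, 5% CO2; top final test concentration 30 µg/mL. After 24 h, (3H)-hypoxanthine (0.2 µCi/well) was added, followed by a further 48 h incubation. Plates were freeze/thawed and harvested, and uptake was counted by scintillation. IC50 came from sigmoidal regression as the mean of at least three determinations.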

In the next assay the test system is Leishmania donovani. Briefly: Antileishmanial activity against Leishmania donovani MHOM/ET/ 67/HU3 amastigote infected in CD1 mouse peritoneal exudate macrophages assessed as parasite growth inhibition after 5 days by Giemsa staining. Format: functional, organism-based. As to conditions: MHOM/ET/ 67/HU3, 120 h. In a few lines: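 Macrophages from starch-induced peritoneal exudate, harvested after 24 h, held 24 h in RPMI 1640 + 10% HIFCS at 37°C, 5% CO2. Infected with hamster-spleen-derived amastigotes at 5 parasites:1 macrophage, then 24 h later drug applied for 5 days, overlay renewed day 3. Top concentration 30 µg/mL, quadruplicates. Methanol fixation, microscopic scoring. IC50 by sigmoidal regression, mean of at least three determinations.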

Assay [2] concerns Plasmodium falciparum. Briefly: Antimalarial activity against chloroquine-resistant Plasmodium falciparum K1 assessed as inhibition of parasite growth after 48 hrs by [3H]hypoxanthine reuptake assay. Format: functional, organism-based. In a few lines:
as §1

Bounds are passed on as bounds.

As to `CCN(CCN)Cc1cc(Nc2ccnc3cc(Cl)ccc23)ccc1O`, the IC50 with KB came to 25.6 µM; in the assay on Plasmodium falciparum [1], 0.00547 µM; in the assay on Leishmania donovani, 5.65 µM; in the assay on Plasmodium falciparum [2], 0.00547 µM.

With `Oc1ccc(Nc2ccnc3cc(Cl)ccc23)cc1CN1CCN(c2ccccn2)CC1`, the IC50 stood at 16.1 µM in the assay on KB, 0.000323 µM in the assay with Plasmodium falciparum [1], 6.71 µM in the assay with Leishmania donovani and 0.0014 µM in the assay with Plasmodium falciparum [2].

Turning to `CCN(CCNC(=O)[C@H](C)N)Cc1cc(Nc2ccnc3cc(Cl)ccc23)ccc1O`, the IC50 was 10.4 µM in the assay on KB, 0.0122 µM in the assay on Plasmodium falciparum [1], 5.15 µM with Leishmania donovani and 14.1 µM in the assay with Plasmodium falciparum [2].

Take `OCc1cc(Nc2ccnc3cc(Cl)ccc23)ccc1O`: the IC50 with KB was 198 µM; in the assay on Plasmodium falciparum [1], 0.712 µM; with Leishmania donovani, over 89 µM; in the assay with Plasmodium falciparum [2], 1.42 µM.

Take `CCN(CCNC(=O)[C@@H](N)CC(C)C)Cc1cc(Nc2ccnc3cc(Cl)ccc23)ccc1O`: the IC50 in the assay on KB came out at 22.3 µM; in the assay on Plasmodium falciparum [1], 0.0226 µM; with Leishmania donovani, 4.69 µM; with Plasmodium falciparum [2], 14.3 µM.

As to `Oc1ccc(Nc2ccnc3cc(Cl)ccc23)cc1CN1CCN(c2nc3ccccc3o2)CC1`, the IC50 worked out at 8.02 µM with KB, 0.00168 µM in the assay on Plasmodium falciparum [1], 14.6 µM in the assay with Leishmania donovani and 0.387 µM in the assay on Plasmodium falciparum [2].

With `Oc1ccc(Nc2ccnc3cc(Cl)ccc23)cc1CN1CCN(c2cccs2)CC1`, the IC50 was 50.4 µM in the assay on KB, 0.00222 µM in the assay on Plasmodium falciparum [1] and 9.14 µM with Leishmania donovani.

In the case of `Oc1ccc(Nc2ccnc3cc(Cl)ccc23)cc1CN1CCN(c2nc3ccccc3[nH]2)CC1`, the IC50 in the assay with KB came out at 2.44 µM; with Plasmodium falciparum [1], 0.00308 µM; in the assay on Leishmania donovani it was 1.87 µM; in the assay on Plasmodium falciparum [2] it was 0.00154 µM.

With `CCOC(=O)N1CCN(Cc2cc(Nc3ccnc4cc(Cl)ccc34)ccc2O)CC1`, the IC50 came out at 11.4 µM with KB, 0.00528 µM in the assay on Plasmodium falciparum [1], 14.9 µM in the assay with Leishmania donovani and 0.00704 µM in the assay with Plasmodium falciparum [2].

For `Oc1ccc(Nc2ccnc3cc(Cl)ccc23)cc1CN1CCN(c2ccccc2)CC1`, the IC50 with KB is 8.63 µM; in the assay on Plasmodium falciparum [1], 0.00352 µM; in the assay with Leishmania donovani, 9.68 µM; with Plasmodium falciparum [2], 0.0018 µM.

On to `CCN(CCNC(=O)Nc1ccccc1)Cc1cc(Nc2ccnc3cc(Cl)ccc23)ccc1O`, for which the IC50 was found to be 5.33 µM with KB, 0.00822 µM in the assay on Plasmodium falciparum [1], 1.83 µM with Leishmania donovani and 0.238 µM with Plasmodium falciparum [2].

For `CCN(CC)Cc1cc(Nc2ccnc3cc(Cl)ccc23)ccc1O`, the IC50 with KB was 90 µM; with Plasmodium falciparum [1] it was 0.00215 µM; with Leishmania donovani, 1.4 µM; in the assay with Plasmodium falciparum [2], 0.00861 µM.

Take `CCN(CCN/C(=N/C(=O)c1ccccc1)Oc1ccccc1)Cc1cc(Nc2ccnc3cc(Cl)ccc23)ccc1O`: the IC50 with KB was 10.2 µM; with Plasmodium falciparum [1] it was 0.00673 µM; in the assay on Leishmania donovani, 2.86 µM; in the assay on Plasmodium falciparum [2], 0.0101 µM.

For the molecule `Oc1ccc(Nc2ccnc3cc(Cl)ccc23)cc1CCl`, the IC50 in the assay on KB is 25.6 µM; in the assay on Plasmodium falciparum [1] it was 0.695 µM; with Leishmania donovani, over 83.5 µM; in the assay with Plasmodium falciparum [2] it was 0.557 µM.

Regarding `C[C@H]1[C@H](OC(=O)CCC(=O)O)O[C@@H]2O[C@@]3(C)CC[C@H]4[C@H](C)CC[C@@H]1[C@@]24OO3` [ARTESUNATE], the IC50 in the assay with Plasmodium falciparum [2] is 0.00246 µM.

With `Oc1ccc(Nc2ccnc3cc(Cl)ccc23)cc1CN1CCN(c2nc3ccccc3s2)CC1`, the IC50 in the assay on KB is 45.2 µM; with Plasmodium falciparum [1] it was 0.0146 µM; in the assay on Leishmania donovani it was 12.9 µM; in the assay on Plasmodium falciparum [2], 1.48 µM.

On to `CCN(CCNC(=O)OC(C)(C)C)Cc1cc(Nc2ccnc3cc(Cl)ccc23)ccc1O`, for which the IC50 with KB stood at 8.81 µM; in the assay with Plasmodium falciparum [1] it was 0.00212 µM; in the assay on Leishmania donovani it was 8.77 µM; with Plasmodium falciparum [2], 0.00212 µM.

Consider `CCN(CCNC(=S)Nc1ccccc1)Cc1cc(Nc2ccnc3cc(Cl)ccc23)ccc1O`, for which the IC50 in the assay with KB turned out to be 8.46 µM; in the assay on Plasmodium falciparum [1], 0.00163 µM; in the assay on Leishmania donovani, 2.05 µM; in the assay with Plasmodium falciparum [2], 0.0065 µM.

Take `CCN(CCNC(=O)[C@@H](N)[C@@H](C)O)Cc1cc(Nc2ccnc3cc(Cl)ccc23)ccc1O`: the IC50 in the assay with KB is 54.4 µM; with Plasmodium falciparum [1] it was 0.047 µM; in the assay on Leishmania donovani, 15.3 µM; in the assay with Plasmodium falciparum [2], 14.1 µM.

Regarding `Oc1ccc(Nc2ccnc3cc(Cl)ccc23)cc1CN1CCN(c2nccs2)CC1`, the IC50 was 5.02 µM with KB, 0.00067 µM with Plasmodium falciparum [1], 17.7 µM in the assay with Leishmania donovani and 0.00042 µM with Plasmodium falciparum [2].

With `Oc1ccc(Nc2ccnc3cc(Cl)ccc23)cc1CN1CCNCC1`, the IC50 was 11.8 µM in the assay on KB, 0.0188 µM in the assay on Plasmodium falciparum [1], 2.29 µM in the assay with Leishmania donovani and 0.225 µM in the assay on Plasmodium falciparum [2].

Take `CCN(CCNC(=N)Nc1ccccc1)Cc1cc(Nc2ccnc3cc(Cl)ccc23)ccc1O`: the IC50 worked out at 9.03 µM in the assay on KB, 0.126 µM with Plasmodium falciparum [1], 11.7 µM in the assay on Leishmania donovani and 12.1 µM with Plasmodium falciparum [2].

On to `Oc1ccc(Nc2ccnc3cc(Cl)ccc23)cc1CN1CCN(c2ncccn2)CC1`, for which the values for the IC50 in the assay on KB and in the assay with Leishmania donovani were 8.03 µM and 7.21 µM, respectively.

Consider `CCN(CCNC(=N)c1ccccc1)Cc1cc(Nc2ccnc3cc(Cl)ccc23)ccc1O`, for which the IC50 in the assay on KB was 5.34 µM; in the assay on Plasmodium falciparum [1], 0.0484 µM; with Leishmania donovani, 7.1 µM; with Plasmodium falciparum [2], 0.29 µM.

(Values after ChEMBL document CHEMBL1154601, “A new series of amodiaquine analogues modified in the basic side chain with in vitro antileishmanial and antiplasmodial activity” (Eur J Med Chem, 2009).)
